{"data": "Published values collected from several papers", "effect on": "binding", "MET": "Hepatocyte growth factor receptor (MET, Homo sapiens, UniProt P08581)", "Tumor necrosis factor receptor superfamily member 9": "Tumor necrosis factor receptor superfamily member 9 (Homo sapiens, UniProt Q07011)", "note": "Lines come from different studies, so protocols differ."}
{"Structure (SMILES)": "C[C@@H](c1ccccc1)n1cc(-c2cc(F)cc(F)c2)c(=O)[nH]c1=O", "target": "MET", "Kd": "1 µM"}
{"Structure (SMILES)": "CCCC[C@@H]1NC(=O)[C@H](Cc2ccc(O)cc2)NC(=O)[C@@H]2CCCN2C(=O)[C@H](CC(=O)O)NC(=O)[C@H](C)NC(=O)[C@H](Cc2ccccc2)NC(=O)[C@@H]2CSCCC(=O)N3CN(CN(C3)C(=O)CCSC[C@@H](C(=O)N[C@@H](C)C(N)=O)NC1=O)C(=O)CCSC[C@H](NC(C)=O)C(=O)N[C@@H](CC(C)(C)C)C(=O)N1CCC[C@H]1C(=O)N[C@@H](CCC(=O)O)C(=O)N[C@H](CCCCNC(=O)CCc1cn(CCOCCOCCOCCOCCOCCC(=O)NCCCC[C@H]3NC(=O)[C@H](Cc4cccc5ccccc45)NC(=O)[C@@H]4CCCN4C(=O)[C@@H](NC(C)=O)CSCCC(=O)N4CN5CN(C4)C(=O)CCSC[C@H](NC3=O)C(=O)N[C@@H](CCSC)C(=O)N[C@@H](CCCCNC(=N)N)C(=O)N[C@@H](CC(=O)O)C(=O)N[C@@H](Cc3c[nH]c4ccccc34)C(=O)N[C@@H](CO)C(=O)N[C@@H]([C@@H](C)O)C(=O)N3CCC[C@H]3C(=O)N3C[C@H](O)C[C@H]3C(=O)N[C@@H](Cc3c[nH]c4ccccc34)C(=O)N[C@H](C(N)=O)CSCCC5=O)nn1)C(=O)N1CCC[C@H]1C(=O)N[C@@H](Cc1ccc(O)cc1)C(=O)N2", "target": "Tumor necrosis factor receptor superfamily member 9", "test": "SPR", "Kd": "0.0043 µM"}
{"Structure (SMILES)": "CC[C@H](C)[C@H](NC(=O)[C@H](CCC(=O)O)NC(=O)[C@H](CCC(=O)O)NC(=O)[C@H](CCC(N)=O)NC(=O)[C@@H](NC(=O)[C@@H](N)CC(=O)O)[C@@H](C)CC)C(=O)N[C@@H](CC(C)C)C(=O)N[C@@H](CO)C(=O)NCC(=O)N[C@@H](CCCCN)C(=O)N[C@@H](CO)C(=O)O", "target": "Ubiquitin carboxyl-terminal hydrolase 7 (USP7, Homo sapiens, UniProt Q93009)", "test": "ITC", "conditions": "pH 8", "Kd": "424 µM"}
{"Structure (SMILES)": "CC(c1ccccc1)n1cc(-c2c(F)ccc3cn[nH]c23)c(=O)[nH]c1=O (stereo not shown)", "target": "MET", "Kd": "0.398 µM"}
{"Structure (SMILES)": "CCCC[C@@H]1NC(=O)[C@H](Cc2ccc(O)cc2)NC(=O)[C@@H]2CCCN2C(=O)[C@H](CC(=O)O)NC(=O)[C@H](C)NC(=O)[C@H](Cc2ccccc2)NC(=O)[C@@H]2CSCCC(=O)N3CN(CN(C3)C(=O)CCSC[C@@H](C(N)=O)NC1=O)C(=O)CCSCCC(=O)N[C@@H](CC(C)(C)C)C(=O)N1CCC[C@H]1C(=O)N[C@@H](CCC(=O)O)C(=O)N[C@H](CCCCNC(=O)CCc1cn(CCOCCOCCOCCOCCOCCC(=O)N[C@H]3CSCCC(=O)N4CN5CN(C4)C(=O)CCSC[C@H](NC(=O)[C@@H](CC(=O)O)NC(=O)[C@H](Cc4cccc6ccccc46)NC(=O)[C@@H]4CCCN4C3=O)C(=O)N[C@@H](CCSC)C(=O)N[C@@H](CCCCNC(=N)N)C(=O)N[C@@H](CC(=O)O)C(=O)N[C@@H](Cc3c[nH]c4ccccc34)C(=O)N[C@@H](CO)C(=O)N[C@@H]([C@@H](C)O)C(=O)N3CCC[C@H]3C(=O)N3C[C@H](O)C[C@H]3C(=O)N[C@@H](Cc3c[nH]c4ccccc34)C(=O)N[C@H](C(N)=O)CSCCC5=O)nn1)C(=O)N1CCC[C@H]1C(=O)N[C@@H](Cc1ccc(O)cc1)C(=O)N2", "target": "Tumor necrosis factor receptor superfamily member 9", "test": "SPR", "Kd": "0.012 µM"}
{"Structure (SMILES)": "CC(c1ccccc1)n1cc(-c2ccccn2)c(=O)[nH]c1=O (stereo not shown)", "target": "MET", "Kd": "5.01 µM"}
{"Structure (SMILES)": "CN1CN(c2ccccc2)C2(CCN(CCCC(=O)c3ccc(F)cc3)CC2)C1=O", "target": "D(2) dopamine receptor (Drd2, Rattus norvegicus, UniProt P61169)", "test": "radioligand", "conditions": "cell membranes", "Kd": "9e-05 µM"}
{"Structure (SMILES)": "CCCC[C@@H]1NC(=O)[C@H](Cc2ccc(O)cc2)NC(=O)[C@@H]2CCCN2C(=O)[C@H](CC(=O)O)NC(=O)[C@H](C)NC(=O)[C@H](Cc2ccccc2)NC(=O)[C@@H]2CSCCC(=O)N3CN(CN(C3)C(=O)CCSC[C@@H](C(=O)N[C@@H](C)C(N)=O)NC1=O)C(=O)CCSC[C@H](NC(C)=O)C(=O)N[C@@H](CC(C)(C)C)C(=O)N1CCC[C@H]1C(=O)N[C@@H](CCC(=O)O)C(=O)N[C@H](CCCCNC(=O)CCc1cn(CCOCCOCCOCCOCCOCCC(=O)N[C@H]3CSCCC(=O)N4CN5CN(C4)C(=O)CCSC[C@H](NC(=O)CNC(=O)[C@H](Cc4ccccc4)NC(=O)[C@@H]4CCCN4C3=O)C(=O)N[C@@H](CCSC)C(=O)N[C@@H](CCCCNC(=N)N)C(=O)N[C@@H](CC(=O)O)C(=O)N[C@@H](Cc3c[nH]c4ccccc34)C(=O)N[C@@H](CO)C(=O)N[C@@H]([C@@H](C)O)C(=O)N3CCC[C@H]3C(=O)N3C[C@H](O)C[C@H]3C(=O)N[C@@H](Cc3c[nH]c4ccccc34)C(=O)N[C@H](C(N)=O)CSCCC5=O)nn1)C(=O)N1CCC[C@H]1C(=O)N[C@@H](Cc1ccc(O)cc1)C(=O)N2", "target": "Tumor necrosis factor receptor superfamily member 9", "test": "SPR", "Kd": "0.0037 µM"}
{"Structure (SMILES)": "CCCCC1(CCCCCCCCCCCCC(=O)O)OCC(C)(C)N1[O] (stereo not shown)", "target": "kcsA (Streptomyces lividans, UniProt P0A334)", "Kd": "0.1 to 1 µM"}
{"Structure (SMILES)": "OC[C@H]1OC(O)[C@H](O)[C@@H](O)[C@@H]1O (stereo partly shown)", "target": "Hexokinase-4 (GCK, Homo sapiens, UniProt P35557)", "test": "stopped-flow", "Kd": "5000 µM"}
